By MIC is commonly meant the lowest concentration that inhibits growth of the organism. By IC50 is commonly meant the concentration needed to halve the response being measured.

In assay [1] the test system is Escherichia coli. The experiment in a line: Median protective dose against Escherichia coli, determined in acute, lethal systemic infection in female charles river CD-1 mice (sc). In kind it is functional. The conditions noted are these: read-out: PD50. In a few lines:
(§1)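 Female Charles River CD-1 mice (18-22 g) were challenged intraperitoneally with about 100 median lethal doses in 0.5 mL 5% hog gastric mucin. Single compound doses in a twofold rising series were given in 0.5 mL at the time of challenge: sc as aqueous solution, po by gavage in 5% gum acacia. Groups of eight mice were used per dose. PD50 was estimated from survival percentages by log probit.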

Assay [2] relates to Escherichia coli. The experiment in a line: Antibacterial activity against Escherichia coli H560. The class given is functional. In a few lines: (§2)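 Minimum inhibitory concentration measured by standard microtitration, run as part of a panel of 11 bacterial organisms.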
The test system of the next assay is Streptococcus pyogenes. The experiment in a line: Antibacterial activity against Streptococcus pyogenes C203. The class given is functional. In a few lines:
as §2

For another assay, the system named is Klebsiella pneumoniae. The experiment in a line: Antibacterial activity against Klebsiella pneumoniae MGH-2. The class given is functional. In a few lines:
as §2

Another assay concerns Enterobacter cloacae. The experiment in a line: Antibacterial activity against Enterobacter cloacae MA2646. In kind it is functional.
For the next assay, the system named is Enterococcus faecalis. The experiment in a line: Antibacterial activity against Streptococcus faecalis MGH-2. The class given is functional. In a few lines: as §2
The test system of assay [3] is Staphylococcus aureus. The assay can be described thus: Antibacterial activity against Staphylococcus aureus H-228. The class given is functional. The procedure, abridged:
as §2

Another assay has as its system Pseudomonas aeruginosa. The assay can be described thus: Antibacterial activity against Pseudomonas aeruginosa UI-18. The class given is functional. In a few lines:
as §2

In assay [4] the test system is Staphylococcus aureus. The assay can be described thus: Antibacterial activity against Staphylococcus aureus UC76. The class given is functional. The procedure, abridged: as §2
The subject of assay [5] is Escherichia coli. The assay can be described thus: Median protective dose against Escherichia coli, determined in acute, lethal systemic infection in female charles river CD-1 mice (po). The class given is functional. The arrangement: PD50: unit not given here. The conditions noted are these: for ED50: Escherichia coli, po, read-out: PD50. In a few lines:
as §1

Another assay has as its system Streptococcus pneumoniae. The assay can be described thus: Antibacterial activity against Streptococcus pneumoniae SV-1. The class given is functional. The procedure, abridged:
as §2

For assay [6], the system named is Escherichia coli. The assay can be described thus: Antibacterial activity against Escherichia coli Vogel. The class given is functional. In a few lines: as §2
The subject of the next assay is Providencia rettgeri. The experiment in a line: Antibacterial activity against Providencia rettgeri M1771. In kind it is functional. The procedure, abridged:
as §2

The next assay deals with DNA gyrase (Escherichia coli, UniProt P0AES4+P0AES6). The assay can be described thus: 50% inhibitory concentration against DNA-gyrase. The class given is protein-complex assay.

≈ marks a conversion by molar mass, not a printed value. A value given as a limit tells only on which side of the number the result lay.

Consider `CC1COc2c(N3CCN(C)CC3)c(F)cc3c(=O)c(C(=O)O)cn1c23` (centres undefined) [OFLOXACIN], for which the ED50 in the assay on Escherichia coli [1] amounted to 0.8 mg/kg; with Escherichia coli [5], 2 mg/kg. For the same compound, the MIC was 0.1 µg/mL (≈ 0.277 µM) in the assay with Escherichia coli [2]; 0.8 µg/mL (≈ 2.21 µM) against Streptococcus pyogenes; 0.1 µg/mL (≈ 0.277 µM) in the assay with Klebsiella pneumoniae; 0.1 µg/mL (≈ 0.277 µM) in the assay with Enterobacter cloacae; 0.8 µg/mL (≈ 2.21 µM) against Enterococcus faecalis; 0.4 µg/mL (≈ 1.11 µM) in the assay on Staphylococcus aureus [3]. The MIC came out at 0.4 µg/mL (≈ 1.11 µM) in the assay on Pseudomonas aeruginosa; 0.1 µg/mL (≈ 0.277 µM) with Staphylococcus aureus [4]; 0.8 µg/mL (≈ 2.21 µM) with Streptococcus pneumoniae; 0.1 µg/mL (≈ 0.277 µM) against Escherichia coli [6]; 0.1 µg/mL (≈ 0.277 µM) against Providencia rettgeri.
On to `CN1CCN(c2c(F)c(N)c3c(=O)c(C(=O)O)cn(C4CC4)c3c2F)CC1`, for which the midpoint of inhibition at DNA gyrase, the IC50, lay at 7.4 µM. Moreover, the values for the ED50 in the assay with Escherichia coli [1] and with Escherichia coli [5] were 1.1 mg/kg and 2.2 mg/kg, respectively. In addition, the MIC with Escherichia coli [2] was 0.003 µg/mL (≈ 0.00793 µM); against Streptococcus pyogenes, 0.4 µg/mL (≈ 1.06 µM); against Klebsiella pneumoniae it was 0.013 µg/mL (≈ 0.0344 µM); with Enterobacter cloacae, 0.013 µg/mL (≈ 0.0344 µM); with Enterococcus faecalis it was 0.1 µg/mL (≈ 0.264 µM); against Staphylococcus aureus [3], 0.05 µg/mL (≈ 0.132 µM). The MIC against Pseudomonas aeruginosa was found to be 0.1 µg/mL (≈ 0.264 µM); in the assay on Staphylococcus aureus [4], 0.025 µg/mL (≈ 0.0661 µM); against Streptococcus pneumoniae, 0.2 µg/mL (≈ 0.529 µM); against Escherichia coli [6], 0.013 µg/mL (≈ 0.0344 µM); in the assay on Providencia rettgeri it was 0.05 µg/mL (≈ 0.132 µM).
For `CC(=O)Nc1c(F)c(N2CCNCC2)c(F)c2c1c(=O)c(C(=O)O)cn2C1CC1`, the IC50 at DNA gyrase was more than 246 µM. In addition, the MIC in the assay with Escherichia coli [2], in the assay with Streptococcus pyogenes, against Klebsiella pneumoniae, against Enterobacter cloacae, against Enterococcus faecalis and against Staphylococcus aureus [3] was more than 25 µg/mL throughout. The MIC with Pseudomonas aeruginosa, against Staphylococcus aureus [4], against Streptococcus pneumoniae, with Escherichia coli [6] and with Providencia rettgeri was more than 25 µg/mL throughout.
Turning to `CC1COc2c(N3CCN(C)CC3)c(F)c(N)c3c(=O)c(C(=O)O)cn1c23` (centres undefined), the IC50 against DNA gyrase was 69.1 µM. Further, the ED50 in the assay with Escherichia coli [1] is 4.6 mg/kg; in the assay on Escherichia coli [5] it was 7.5 mg/kg. The MIC against Escherichia coli [2] worked out at 0.1 µg/mL (≈ 0.266 µM); in the assay on Streptococcus pyogenes, 3.1 µg/mL (≈ 8.24 µM); in the assay with Klebsiella pneumoniae it was 0.4 µg/mL (≈ 1.06 µM); against Enterobacter cloacae, 0.8 µg/mL (≈ 2.13 µM); against Enterococcus faecalis, 1.6 µg/mL (≈ 4.25 µM); against Staphylococcus aureus [3] it was 0.8 µg/mL (≈ 2.13 µM). Besides, the MIC against Pseudomonas aeruginosa worked out at 0.8 µg/mL (≈ 2.13 µM); against Staphylococcus aureus [4] it was 0.2 µg/mL (≈ 0.531 µM); with Streptococcus pneumoniae it was 3.1 µg/mL (≈ 8.24 µM); with Escherichia coli [6], 0.2 µg/mL (≈ 0.531 µM); against Providencia rettgeri, 1.6 µg/mL (≈ 4.25 µM).
Turning to `CNc1c(F)c(N2CCNCC2)c(F)c2c1c(=O)c(C(=O)O)cn2C1CC1`, at DNA gyrase, inhibition was half-maximal at 36.5 µM (IC50). In addition, the ED50 in the assay with Escherichia coli [1] worked out at 0.8 mg/kg; with Escherichia coli [5] it was 1.5 mg/kg. For the same compound, the MIC is 0.025 µg/mL (≈ 0.0661 µM) with Escherichia coli [2]; 3.1 µg/mL (≈ 8.19 µM) in the assay with Streptococcus pyogenes; 0.1 µg/mL (≈ 0.264 µM) with Klebsiella pneumoniae; 0.1 µg/mL (≈ 0.264 µM) against Enterobacter cloacae; 1.6 µg/mL (≈ 4.23 µM) against Enterococcus faecalis; 0.8 µg/mL (≈ 2.11 µM) against Staphylococcus aureus [3]. For the same compound, the minimum inhibitory concentration (MIC) against Pseudomonas aeruginosa was 1.6 µg/mL (≈ 4.23 µM); in the assay on Staphylococcus aureus [4], 0.2 µg/mL (≈ 0.529 µM); against Streptococcus pneumoniae, 0.8 µg/mL (≈ 2.11 µM); in the assay on Escherichia coli [6], 0.1 µg/mL (≈ 0.264 µM); with Providencia rettgeri, 0.8 µg/mL (≈ 2.11 µM).
The compound `NCC1CCN(c2c(F)c(N)c3c(=O)c(C(=O)O)cn(C4CC4)c3c2F)C1` (centres undefined) had an IC50 against DNA gyrase of 7.66 µM. The results for the ED50 in the assay with Escherichia coli [1] and in the assay on Escherichia coli [5] were 0.8 mg/kg and 12 mg/kg, respectively. Further, the MIC turned out to be 0.003 µg/mL (≈ 0.00793 µM) against Escherichia coli [2]; 0.003 µg/mL (≈ 0.00793 µM) in the assay on Streptococcus pyogenes; 0.025 µg/mL (≈ 0.0661 µM) in the assay on Klebsiella pneumoniae; 0.025 µg/mL (≈ 0.0661 µM) against Enterobacter cloacae; 0.013 µg/mL (≈ 0.0344 µM) with Enterococcus faecalis; 0.006 µg/mL (≈ 0.0159 µM) with Staphylococcus aureus [3]. Also, the MIC in the assay with Pseudomonas aeruginosa came out at 0.1 µg/mL (≈ 0.264 µM); in the assay with Staphylococcus aureus [4] it was 0.003 µg/mL (≈ 0.00793 µM); against Streptococcus pneumoniae it was 0.003 µg/mL (≈ 0.00793 µM); with Escherichia coli [6], 0.013 µg/mL (≈ 0.0344 µM); against Providencia rettgeri it was 0.05 µg/mL (≈ 0.132 µM).
On DNA gyrase, `CCNCC1CCN(c2c(F)c(N)c3c(=O)c(C(=O)O)cn(C4CC4)c3c2F)C1` (centres undefined) gave an IC50 of 6.64 µM. In addition, the ED50 in the assay on Escherichia coli [1] came to 2.4 mg/kg. The MIC is 0.013 µg/mL (≈ 0.032 µM) against Escherichia coli [2]; 0.013 µg/mL (≈ 0.032 µM) against Streptococcus pyogenes; 0.05 µg/mL (≈ 0.123 µM) in the assay with Klebsiella pneumoniae; 0.05 µg/mL (≈ 0.123 µM) against Enterobacter cloacae; 0.025 µg/mL (≈ 0.0615 µM) against Enterococcus faecalis; 0.013 µg/mL (≈ 0.032 µM) in the assay on Staphylococcus aureus [3]. The MIC in the assay with Pseudomonas aeruginosa was found to be 0.4 µg/mL (≈ 0.984 µM); with Staphylococcus aureus [4] it was 0.003 µg/mL (≈ 0.00738 µM); against Streptococcus pneumoniae it was 0.003 µg/mL (≈ 0.00738 µM); in the assay with Escherichia coli [6], 0.05 µg/mL (≈ 0.123 µM); against Providencia rettgeri it was 0.05 µg/mL (≈ 0.123 µM). The PD50 with Escherichia coli [5] was 16.
As for `CCNCC1CCN(c2c(F)cc3c(=O)c(C(=O)O)cn(C4CC4)c3c2F)C1` (centres undefined) [PD-117558], half-maximal inhibition against DNA gyrase (IC50) required 3.58 µM. Further, the ED50 came to 1 mg/kg with Escherichia coli [1] and 4.2 mg/kg in the assay with Escherichia coli [5]. The MIC amounted to 0.025 µg/mL (≈ 0.0639 µM) in the assay on Escherichia coli [2]; 0.025 µg/mL (≈ 0.0639 µM) in the assay on Streptococcus pyogenes; 0.1 µg/mL (≈ 0.255 µM) against Klebsiella pneumoniae; 0.2 µg/mL (≈ 0.511 µM) with Enterobacter cloacae; 0.025 µg/mL (≈ 0.0639 µM) in the assay on Enterococcus faecalis; 0.05 µg/mL (≈ 0.128 µM) in the assay with Staphylococcus aureus [3]. Further, the MIC with Pseudomonas aeruginosa is 0.4 µg/mL (≈ 1.02 µM); in the assay on Staphylococcus aureus [4], 0.006 µg/mL (≈ 0.0153 µM); against Streptococcus pneumoniae it was 0.025 µg/mL (≈ 0.0639 µM); in the assay with Escherichia coli [6], 0.05 µg/mL (≈ 0.128 µM); with Providencia rettgeri, 0.2 µg/mL (≈ 0.511 µM).

Values taken from ChEMBL document CHEMBL1124255, “7-substituted 5-amino-1-cyclopropyl-6,8-difluoro-1,4-dihydro-4-oxo-3- quinolinecarboxylic acids: synthesis and biological activity of a new class of quinolone antibacterials” (J Med Chem, 1988).
